Measurements reported in ChEMBL document CHEMBL1250419, “An integrative in silico methodology for the identification of modulators of macrophage migration inhibitory factor (MIF) tautomerase activity” (Bioorg Med Chem, 2010).
pIC50: −log10 of the molar value.

Legend:
[1] = molecular target: T1, Macrophage migration inhibitory factor (Homo sapiens, UniProt P14174); test: Inhibition of human MIF tautomerase activity
T1 sequence (P14174 whole entry): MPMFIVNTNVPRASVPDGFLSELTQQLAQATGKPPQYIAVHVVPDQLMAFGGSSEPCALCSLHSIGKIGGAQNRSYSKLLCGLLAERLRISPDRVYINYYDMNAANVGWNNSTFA
In short: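 Wild-type human MIF (500 nM final) preincubated with compound for 2 h at room temperature over 24 nM–50 μM or 98–200 μM. Buffer: 50 mM potassium phosphate, 0.5 mM EDTA, pH 6, no detergent. Reaction started with 533 μM freshly made D-dopachrome methyl ester; end-point absorbance at 475 nm after 2 min. Triplicate runs; IC50 by nonlinear regression.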

[2] = molecular target: T1, Macrophage migration inhibitory factor; test: Inhibition of human MIF tautomerase activity in presence of Triton X-100 as detergent
In short: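 Counter-screen for aggregation-based inhibition, with 0.1% v/v Triton X-100 in both buffer and enzyme stock. Wild-type human MIF (500 nM) preincubated with compound for 2 h at room temperature in 50 mM potassium phosphate, 0.5 mM EDTA, pH 6. 533 μM D-dopachrome methyl ester added; 475 nm end-point read at 2 min. IC50 by nonlinear regression.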

[3] = molecular target: T2, Macrophage migration inhibitory factor (Homo sapiens) (UniProt P14174); test: Inhibition of human MIF tautomerase activity at 200 uM
T2 sequence (whole entry): T1 sequence (P14174 whole entry)
In short: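 Wild-type human MIF (500 nM) preincubated with compound at 200 μM for 2 h at room temperature in 50 mM potassium phosphate, 0.5 mM EDTA, pH 6. Reaction started with 533 μM fresh D-dopachrome methyl ester. Percent inhibition taken from absorbance at 475 nm 2 min after substrate addition.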

Row | SMILES | pIC50 [1] | pIC50 [2] | inhibition [3] [%]
1 | O=C(NOC(=O)c1ccccc1Br)c1ccc(Cl)cc1 | 5.55 | 5.38 | 
2 | COc1ccccc1C(=O)n1nnc2ccccc21 | 5.16 | 4.91 | 
3 | CCOC(=O)/C(C#N)=C/c1ccc(O)cc1O | 4.21 | 3.96 | 
4 | O=C(Oc1ccc(-c2ccccc2)nn1)c1cccs1 | 7.30 | 7.30 | 
5 | O=C(c1ccccc1)c1cc2ccc(O)cc2oc1=O | 4.19 |  | 
6 | Cc1ccc(C(=O)/C=C/Nc2ccc(F)cc2F)o1 | 4.24 |  | 
7 | O=[N+]([O-])c1cc(S(=O)(=O)C(F)(F)F)ccc1Sc1nnc(S)s1 | 5.02 |  | 
8 | S=C(Nc1ccccn1)Nc1ccccc1Cl | 5.98 | 6.00 | 
9 | COC(=O)CSc1nnc(-c2cccs2)n1C | 4.73 | 4.55 | 
10 | CCCCOC(=O)Sc1nc2ccccc2o1 | 7.10 | 6.82 | 
11 | CC(=O)c1cc2ccc(O)cc2oc1=O | 4.34 | 3.99 | 
12 | S=C(Nc1ccccc1)Nc1nncs1 | 6.52 | 6.38 | 
13 | O=Nc1c(-c2ccccc2)cc2ccccn12 | 3.92 |  | 
14 | O=[N+]([O-])c1ccc(NCc2ccco2)c2nonc12 | 4.22 |  | 
15 | c1ccc(NCn2nnc3ccccc32)nc1 |  |  | 69
